As a reminder, the viability is a read-out of living cells in per cent, often relative to untreated cells. By inhibition is commonly meant the change of the read-out against control, counted positive when it falls.

Data on 14 compounds can be found in PubChem BioAssay.

The source made the active and inactive calls. Rule as the data show it, unless noted: active = inhibition above about 30%; inactive = the rest.

Assay [1] in a line: Her2 expression decrease, cell viability multiplex – SKBR3 breast tumor cells, AlphaScreen, ATP viability, primary screen (AID 461;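 active = Her2 level under about 52% in both replicate screens, with viability over 70% of control, limit read from the data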;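 as to Her2 level: lower value means less Her2 protein in the cells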;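 as to viability: percent of carrier control wells set as 100% viability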). As to conditions: SKBR3 Her2 protein level, 18-24 h, measured here: SKBR3 viability, ATP luminescence, at 10 µM.
The target in assay [2] is Receptor tyrosine-protein kinase erbB-2 (Homo sapiens) (UniProt P04626). The description is as above. As to conditions: 18-24 h, at 10 µM, stronger effect = lower value.
Assay [3] in a line: reduced viability of SK-BR-3 breast cancer cells – cell-based, 24 h, human, pilot screen (AID 572;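 active = viability at or below 10% of carrier control in both of two separate runs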;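 also: compound exposure lasted between 18 and 24 h rather than exactly 24 h; 100% = carrier-treated control wells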). As to conditions: SK-BR-3 viability, CellTiter-Glo luminescence, at 10 µM, stronger effect = lower value.
Assay [4] can be described thus: HUVEC growth inhibition – cell-based, human, primary screen (AID 575;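 active = viability at or below 30% in both replicate assays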;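 also: 100% = median of untreated cell wells with 0.1% DMSO on each plate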). To be noted: HUVEC proliferation, CellTiter-Glo luminescence, 72 h; at 10 µM; stronger effect = lower value. Summed up: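 Test system: primary human umbilical vein endothelial cells. Quantity: 1250 cells/well. Compound: single 10 µM dose, 0.1% DMSO, from 5x medium stock. Timing: 72 h treatment at 37 °C. Detection: ATP-based CellTiter-Glo luminescent read. Benchmarks: vehicle and MePR control wells. Format: 384-well plates coated with collagen.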
In general terms: ATP-based viability assays read luminescence as a measure of living cells.

Assay [5] in a line: H69AR cell proliferation blockers – human, duplicate replicates, primary screen (AID 580;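 active = viability at or under a set limit in both replicates, limit being median viability minus 3 SD, cut at about 48% in these data, passing the limit was not always enough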;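 also: 100% = mean luminescence of untreated wells and 0% = no signal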). To be noted: H69AR lung tumor cells viability, ATP luminescence, 72 h; at 10 µM; stronger effect = lower value.
The nature of assay [6]: MRP1 drug-resistance reversers in H69AR cells – cell-based, doxorubicin co-treatment, pilot screen (AID 601;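 active = viability loss from added drug above about 55%, and viability with drug at most 40%, in both replicates, limit read from the data, passing the limit was not always enough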). As to conditions: CellTiter-Glo, 72 h, at 10 µM; for differential viability (reversal): stronger effect = higher value.
Assay [7] is described as follows: yeast transport mutant growth inhibition pilot in 384-well plates, post-Golgi transport modulator project (AID 636; in the data active = inhibition above about 31%). As to conditions: absorbance 615 nm, about 18 h, stronger effect = higher value.
A short description of assay [8]: growth suppression of yeast trafficking mutant, preliminary HTS, modulators of trafficking downstream of Golgi apparatus project, 1536-format plate, OD 615 nm (AID 637). To be noted: yeast transport mutant growth, absorbance 615 nm, 18 h; stronger effect = higher value.
Setting [9] is: H69AR cells + 2 uM doxorubicin, measured here: viability with 2 uM doxorubicin, stronger effect = lower value.
Where [10] appears, read: H69AR cells, compound alone cytotoxicity.

Sequence of Receptor tyrosine-protein kinase erbB-2 (Homo sapiens) (P04626 whole entry, looked up): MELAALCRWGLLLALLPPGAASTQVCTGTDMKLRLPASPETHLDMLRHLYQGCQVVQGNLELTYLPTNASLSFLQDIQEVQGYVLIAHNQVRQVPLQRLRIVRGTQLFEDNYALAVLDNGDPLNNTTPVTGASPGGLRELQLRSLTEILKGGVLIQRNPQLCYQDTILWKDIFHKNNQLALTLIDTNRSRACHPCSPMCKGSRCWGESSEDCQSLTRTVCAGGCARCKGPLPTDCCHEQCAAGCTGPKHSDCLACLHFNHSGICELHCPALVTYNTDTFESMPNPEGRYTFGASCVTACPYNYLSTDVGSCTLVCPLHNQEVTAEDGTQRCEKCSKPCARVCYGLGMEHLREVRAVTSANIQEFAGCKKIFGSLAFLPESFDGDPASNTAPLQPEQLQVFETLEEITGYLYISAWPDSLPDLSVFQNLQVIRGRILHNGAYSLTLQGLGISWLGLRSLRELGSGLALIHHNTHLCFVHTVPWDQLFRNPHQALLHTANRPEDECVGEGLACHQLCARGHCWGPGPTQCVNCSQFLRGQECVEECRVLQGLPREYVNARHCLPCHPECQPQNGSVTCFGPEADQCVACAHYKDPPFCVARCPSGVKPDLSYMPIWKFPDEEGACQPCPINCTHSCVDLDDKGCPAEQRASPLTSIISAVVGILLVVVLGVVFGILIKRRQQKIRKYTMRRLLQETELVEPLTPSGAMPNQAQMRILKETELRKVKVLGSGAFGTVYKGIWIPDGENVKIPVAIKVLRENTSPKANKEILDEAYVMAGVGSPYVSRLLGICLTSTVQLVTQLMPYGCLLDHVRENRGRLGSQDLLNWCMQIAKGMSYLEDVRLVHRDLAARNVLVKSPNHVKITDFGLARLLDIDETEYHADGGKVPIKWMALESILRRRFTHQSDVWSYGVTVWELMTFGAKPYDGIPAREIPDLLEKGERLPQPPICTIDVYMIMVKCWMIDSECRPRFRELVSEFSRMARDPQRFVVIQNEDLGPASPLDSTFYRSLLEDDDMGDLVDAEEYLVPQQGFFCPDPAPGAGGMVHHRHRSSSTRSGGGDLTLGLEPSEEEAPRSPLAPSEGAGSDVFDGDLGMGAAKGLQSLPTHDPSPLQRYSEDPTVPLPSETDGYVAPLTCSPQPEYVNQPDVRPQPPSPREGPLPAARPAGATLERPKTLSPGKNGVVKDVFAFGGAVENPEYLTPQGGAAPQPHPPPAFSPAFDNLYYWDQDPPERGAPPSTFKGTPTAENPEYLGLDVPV

Consider `O=C(Nc1ccc2c(c1)nc1n2CCSC1)c1ccccc1`, for which the viability in assay [1] is 97%; in assay [3] it was 97% (inactive); in assay [4] it was 108% (inactive); in assay [5] it was 92.7% (inactive); in assay [6] (setting [9]), 76.8%; in assay [6] (setting [10]), 92.7%. The Her2 level in assay [2] is 114% (inactive). In assay [6] (H69AR cells + 2 uM doxorubicin), the differential viability (reversal) was 15.9% (inactive). Moreover, the values for the inhibition in assay [7] and in assay [8] were -0.26% (inactive) and -6% (inactive), respectively.
As to `CCOc1ccc(Nc2nc(Cc3nnc(SCC(N)=O)o3)cs2)cc1`, the viability in assay [1] was 106%; in assay [3] it was 106% (inactive); in assay [4], 89.8% (inactive); in assay [5] it was 93.6% (inactive); in assay [6] (setting [9]), 80.4%; in assay [6] (setting [10]), 93.6%. The Her2 level in assay [2] was 88% (inactive). For the same compound, in assay [6] (H69AR cells + 2 uM doxorubicin), the differential viability (reversal) was 13.2% (inactive). Also, the results for the inhibition in assay [7] and in assay [8] were -6.1% (inactive) and -2.7% (inactive), respectively.
As to `COc1ccccc1C(=O)Nc1ccc(S(=O)(=O)N2CCOCC2)cc1`, the viability in assay [1] is 104%; in assay [3], 104% (inactive); in assay [4], 92.9% (inactive); in assay [5], 93.2% (inactive); in assay [6] (setting [9]), 93.7%; in assay [6] (setting [10]), 93.2%. Besides, the Her2 level in assay [2] is 104% (inactive). The differential viability (reversal) in assay [6] (H69AR cells + 2 uM doxorubicin) was -0.52% (inactive). The results for the inhibition in assay [7] and in assay [8] were -2.89% (inactive) and 4.59% (inactive), respectively.
Consider `O=C(CN1CCOCC1)N1CCCc2c1c(=O)oc1ccc(OCc3ccccc3)cc21`, for which the viability in assay [1] was 82%; in assay [3], 82% (inactive); in assay [4], 94.8% (inactive); in assay [5], 77.2% (inactive); in assay [6] (setting [9]) it was 72.6%; in assay [6] (setting [10]), 77.2%. In addition, the Her2 level in assay [2] is 99.5% (inactive). In addition, the differential viability (reversal) in assay [6] (H69AR cells + 2 uM doxorubicin) was 4.61% (inactive). The values for the inhibition in assay [7] and in assay [8] were -5.07% (inactive) and -4.1% (inactive), respectively.
As to `CC(=O)Nc1ccc(S(=O)(=O)NCC(C)NS(=O)(=O)c2ccc(NC(C)=O)cc2)cc1` (stereo not given), the viability in assay [1] was 106%; in assay [3] it was 106% (inactive); in assay [4], 94.5% (inactive); in assay [5], 98.6% (inactive); in assay [6] (setting [9]) it was 95.5%; in assay [6] (setting [10]), 98.6%. For the same compound, the Her2 level in assay [2] is 114% (inactive). Further, the differential viability (reversal) in assay [6] (H69AR cells + 2 uM doxorubicin) was 3.06% (inactive). For the same compound, the inhibition in assay [7] was 0.13% (inactive); in assay [8], -1.27% (inactive).
On to `CCOC(=O)c1ccc2nc(NC(NC(C)=O)(C(=O)OC)C(F)(F)F)sc2c1` (stereo not given), for which the viability in assay [1] is 98.5%; in assay [3], 98.5% (inactive); in assay [4], 82.8% (inactive); in assay [5] it was 98.6% (inactive); in assay [6] (setting [9]) it was 83.6%; in assay [6] (setting [10]), 98.6%. Moreover, in assay [2], the Her2 level was 88.5% (inactive). Further, the differential viability (reversal) in assay [6] (H69AR cells + 2 uM doxorubicin) is 15% (inactive). The inhibition in assay [7] is -3.03% (inactive); in assay [8], -1.82% (inactive).
Regarding `CC1CCN(CCCNC(=O)c2cn(C)c3ccc(S(=O)(=O)N4CCCC4)cc3c2=O)CC1`, the viability in assay [1] is 90.5%; in assay [3] it was 90.5% (inactive); in assay [4], 96.9% (inactive); in assay [5], 91% (inactive); in assay [6] (setting [9]), 88%; in assay [6] (setting [10]), 91%. For the same compound, the Her2 level in assay [2] is 80% (inactive). For the same compound, the differential viability (reversal) in assay [6] (H69AR cells + 2 uM doxorubicin) is 3.01% (inactive). For the same compound, the inhibition in assay [7] was -6.76% (inactive); in assay [8], 1% (inactive).
As for `COc1ccccc1NC(=O)C(O)C(O)C(=O)Nc1ccccc1OC` (stereo not given), the viability in assay [1] was 111%; in assay [3] it was 111% (inactive); in assay [4], 116% (inactive); in assay [5] it was 96.1% (inactive); in assay [6] (setting [9]) it was 92.1%; in assay [6] (setting [10]), 96.1%. The Her2 level in assay [2] is 104% (inactive). Further, the differential viability (reversal) in assay [6] (H69AR cells + 2 uM doxorubicin) is 4.04% (inactive). The inhibition in assay [7] was -7.43% (inactive); in assay [8], -2.83% (inactive).
Consider `O=C(CCCn1c(=S)[nH]c2ccccc2c1=O)N1CCCCC1`, for which the viability in assay [1] was 86%; in assay [3], 86% (inactive); in assay [4], 87.1% (inactive); in assay [5] it was 96.8% (inactive); in assay [6] (setting [9]), 90.2%; in assay [6] (setting [10]), 96.8%. In assay [2], the Her2 level was 108% (inactive). Besides, the differential viability (reversal) in assay [6] (H69AR cells + 2 uM doxorubicin) is 6.58% (inactive). Besides, the inhibition is -2.63% (inactive) in assay [7] and -8.1% (inactive) in assay [8].
Consider `CCOC(=O)N1CCN(C(=O)CSc2ncnc3ccccc23)CC1`, for which the viability in assay [1] was 92%; in assay [3], 92% (inactive); in assay [4] it was 87.2% (inactive); in assay [5] it was 89.1% (inactive); in assay [6] (setting [9]), 74.1%; in assay [6] (setting [10]), 89.1%. Further, the Her2 level in assay [2] was 96% (inactive). In assay [6] (H69AR cells + 2 uM doxorubicin), the differential viability (reversal) was 14.9% (inactive). Further, the inhibition in assay [7] was -1.33% (inactive); in assay [8] it was 0.33% (inactive).
On to `c1ccc(Cc2nnc3n2CCCCC3)cc1`, for which the viability in assay [1] is 99%; in assay [3], 99% (inactive); in assay [4], 93.9% (inactive); in assay [5], 99.2% (inactive); in assay [6] (setting [9]), 97.7%; in assay [6] (setting [10]), 99.2%. Also, the Her2 level in assay [2] was 90% (inactive). For the same compound, the differential viability (reversal) in assay [6] (H69AR cells + 2 uM doxorubicin) is 1.42% (inactive). Moreover, the inhibition in assay [7] is -7.2% (inactive); in assay [8], 0.82% (inactive).
For `Cc1csc(SCC(=O)NC(=O)NCc2ccccc2)n1`, the viability is 108% in assay [1]; 108% (inactive) in assay [3]; 103% (inactive) in assay [4]; 95.2% (inactive) in assay [5]; 95.3% in assay [6] (setting [9]); 95.2% in assay [6] (setting [10]). For the same compound, the Her2 level in assay [2] is 90.5% (inactive). Also, in assay [6] (H69AR cells + 2 uM doxorubicin), the differential viability (reversal) was -0.125% (inactive). For the same compound, the inhibition in assay [7] is -6.67% (inactive); in assay [8], 2.3% (inactive).
`Clc1ccc(-n2ncc3c(NCCCn4ccnc4)ncnc32)cc1`: the viability in assay [1] was 87%; in assay [3], 87% (inactive); in assay [4] it was 91.2% (inactive); in assay [5], 93.5% (inactive); in assay [6] (setting [9]), 82.2%; in assay [6] (setting [10]) it was 93.5%. Also, the Her2 level in assay [2] was 76.5% (inactive). Moreover, in assay [6] (H69AR cells + 2 uM doxorubicin), the differential viability (reversal) is 11.3% (inactive). Further, the inhibition in assay [7] is -5.6% (inactive); in assay [8], 3.39% (inactive).
For `COC(=O)c1cc(O)c(OCc2ccccc2)c(O)c1`, the viability in assay [1] is 88%; in assay [3], 88% (inactive); in assay [4], 114% (inactive); in assay [5] it was 94.3% (inactive); in assay [6] (setting [9]), 76.3%; in assay [6] (setting [10]), 94.3%. The Her2 level in assay [2] is 98% (inactive). Besides, in assay [6] (H69AR cells + 2 uM doxorubicin), the differential viability (reversal) was 18% (inactive). The figures for the inhibition in assay [7] and in assay [8] were 2.63% (inactive) and -7.09% (inactive), respectively.
